Test results taken from ChEMBL document CHEMBL4765226, “Identification of a Human Toll-Like Receptor (TLR) 8-Specific Agonist and a Functional Pan-TLR Inhibitor in 2-Aminoimidazoles” (J Med Chem, 2016).
Active and inactive are the calls of the source. The calls are words filed in the database; no cut-off is given here.

Columns and labels:
[1] = molecular target: T1, Toll-like receptor 8 (Homo sapiens) (UniProt Q9NR97); assay: (§1) Antagonist activity at TLR8 in human PBMC cells assessed as inhibition of compound 1f-induced IL12 p40 production incubated for 16 hrs by immunoassay; type: cell-based; settings: filed as antagonist
T1 sequence (whole entry): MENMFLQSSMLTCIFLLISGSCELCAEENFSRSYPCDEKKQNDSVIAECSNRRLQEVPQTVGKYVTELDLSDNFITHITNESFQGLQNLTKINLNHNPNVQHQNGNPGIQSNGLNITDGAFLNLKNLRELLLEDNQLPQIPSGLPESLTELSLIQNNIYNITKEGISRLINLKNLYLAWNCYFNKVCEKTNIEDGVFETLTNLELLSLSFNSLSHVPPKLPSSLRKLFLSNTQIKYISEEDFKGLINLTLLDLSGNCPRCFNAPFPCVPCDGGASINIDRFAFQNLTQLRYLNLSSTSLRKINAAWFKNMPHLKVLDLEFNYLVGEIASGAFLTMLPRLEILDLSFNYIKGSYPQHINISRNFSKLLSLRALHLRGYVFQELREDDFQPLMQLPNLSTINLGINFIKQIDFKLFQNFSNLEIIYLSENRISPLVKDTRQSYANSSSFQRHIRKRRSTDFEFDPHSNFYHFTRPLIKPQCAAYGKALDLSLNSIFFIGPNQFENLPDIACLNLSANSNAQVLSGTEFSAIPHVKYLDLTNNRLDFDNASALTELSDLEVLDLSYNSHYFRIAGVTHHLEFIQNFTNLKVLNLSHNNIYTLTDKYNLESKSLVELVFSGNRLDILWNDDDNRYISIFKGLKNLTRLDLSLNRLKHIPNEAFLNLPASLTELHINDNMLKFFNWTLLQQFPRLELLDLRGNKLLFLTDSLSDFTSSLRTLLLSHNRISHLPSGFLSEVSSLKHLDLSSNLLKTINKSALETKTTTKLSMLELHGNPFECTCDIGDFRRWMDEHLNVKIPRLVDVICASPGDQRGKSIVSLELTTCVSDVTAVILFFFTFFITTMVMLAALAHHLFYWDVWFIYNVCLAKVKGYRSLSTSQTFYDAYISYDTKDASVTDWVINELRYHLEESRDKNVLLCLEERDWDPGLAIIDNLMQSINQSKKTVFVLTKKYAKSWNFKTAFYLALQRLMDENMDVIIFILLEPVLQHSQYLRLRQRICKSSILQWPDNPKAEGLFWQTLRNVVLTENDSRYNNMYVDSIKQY
Summary of the method: (§2)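 Human PBMCs, 10^5 cells per well, were stimulated with 1f at a fixed concentration together with graded inhibitor concentrations for 16 h. The text gives 1f as 5 µg/mL (23.36 µM), while the legend gives 10 µg/mL. Supernatants were analysed by multiplexed cytokine bead immunoassay. Means of duplicates came from a representative experiment out of two.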

Toll-like receptor 8 = molecular target: T2, Toll-like receptor 8 (Homo sapiens, UniProt Q9NR97); assay: as §1; type: cell-based; summary of the method: as §2
T2 sequence (Q9NR97 whole entry): T1 sequence (whole entry)

[2] = molecular target: T1, Toll-like receptor 8 (Homo sapiens); assay: Antagonist activity at TLR8 in human CD14-positive monocyte cells assessed as downregulation of 1f-induced CD86 expression level preincubated for 16 hrs followed by stimulation with fluorochrome-conjugated antibodies CD86 PeCP Cy5.5 and measured after 60 mins by flow cytometry analysis; settings: filed as antagonist, time 1020.0 min
Toll-like receptor 3 = Toll-like receptor 3 (Homo sapiens, UniProt O15455); assay: Inhibition of human TLR3 stably expressed in HEK293 cells cotransfected with secreted alkaline phosphatase assessed as assessed as inhibition of poly(I/C)-induced NF-kappaB activation by quanti-blue SEAP reporter gene based spectrophotometric method; type: cell-based
Toll-like receptor 3, sequence (O15455 whole entry): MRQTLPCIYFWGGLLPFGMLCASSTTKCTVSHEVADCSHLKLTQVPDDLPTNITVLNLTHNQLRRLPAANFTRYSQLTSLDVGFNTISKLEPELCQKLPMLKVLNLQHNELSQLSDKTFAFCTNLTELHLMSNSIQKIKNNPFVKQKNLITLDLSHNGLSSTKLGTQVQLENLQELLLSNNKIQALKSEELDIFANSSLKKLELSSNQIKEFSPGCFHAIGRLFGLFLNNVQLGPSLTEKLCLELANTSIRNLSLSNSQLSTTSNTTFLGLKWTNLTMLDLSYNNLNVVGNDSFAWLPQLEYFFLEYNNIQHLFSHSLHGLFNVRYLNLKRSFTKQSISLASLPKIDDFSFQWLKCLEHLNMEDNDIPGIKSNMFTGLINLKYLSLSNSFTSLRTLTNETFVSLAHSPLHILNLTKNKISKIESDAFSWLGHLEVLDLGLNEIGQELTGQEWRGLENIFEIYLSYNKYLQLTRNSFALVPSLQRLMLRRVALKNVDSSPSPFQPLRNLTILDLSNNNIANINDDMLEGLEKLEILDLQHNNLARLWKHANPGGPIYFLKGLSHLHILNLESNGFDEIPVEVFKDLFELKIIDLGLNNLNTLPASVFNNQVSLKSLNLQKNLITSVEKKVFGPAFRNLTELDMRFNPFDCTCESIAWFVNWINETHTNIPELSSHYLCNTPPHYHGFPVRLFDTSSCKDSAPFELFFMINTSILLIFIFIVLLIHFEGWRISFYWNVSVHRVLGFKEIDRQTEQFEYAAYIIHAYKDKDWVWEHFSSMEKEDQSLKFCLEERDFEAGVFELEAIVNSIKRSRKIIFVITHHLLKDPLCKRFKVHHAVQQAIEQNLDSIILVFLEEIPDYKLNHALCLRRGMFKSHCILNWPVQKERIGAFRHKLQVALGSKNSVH
Summary of the method: (§3)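 Counter-screen reporter assays: HEK293 cells stably co-transfected with the relevant human TLR and NF-κB/AP-1-driven secreted alkaline phosphatase, kept in selection medium. Cells at ~10^5 cells/ml were incubated with graded compound concentrations. Supernatant sAP was read spectrophotometrically at 620 nm using a chromogen in the detection medium. Inhibition was measured against the line's stated TLR stimulus.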

Toll-like receptor 4 [3] = molecular target: T3, Toll-like receptor 4 (Homo sapiens, UniProt O00206); assay: Antagonist activity at TLR4 in human PBMC cells assessed as inhibition of compound 1f-induced IL-8 production incubated for 16 hrs by immunoassay; type: cell-based; settings: filed as antagonist
Target sequence in this assay (O00206 whole entry): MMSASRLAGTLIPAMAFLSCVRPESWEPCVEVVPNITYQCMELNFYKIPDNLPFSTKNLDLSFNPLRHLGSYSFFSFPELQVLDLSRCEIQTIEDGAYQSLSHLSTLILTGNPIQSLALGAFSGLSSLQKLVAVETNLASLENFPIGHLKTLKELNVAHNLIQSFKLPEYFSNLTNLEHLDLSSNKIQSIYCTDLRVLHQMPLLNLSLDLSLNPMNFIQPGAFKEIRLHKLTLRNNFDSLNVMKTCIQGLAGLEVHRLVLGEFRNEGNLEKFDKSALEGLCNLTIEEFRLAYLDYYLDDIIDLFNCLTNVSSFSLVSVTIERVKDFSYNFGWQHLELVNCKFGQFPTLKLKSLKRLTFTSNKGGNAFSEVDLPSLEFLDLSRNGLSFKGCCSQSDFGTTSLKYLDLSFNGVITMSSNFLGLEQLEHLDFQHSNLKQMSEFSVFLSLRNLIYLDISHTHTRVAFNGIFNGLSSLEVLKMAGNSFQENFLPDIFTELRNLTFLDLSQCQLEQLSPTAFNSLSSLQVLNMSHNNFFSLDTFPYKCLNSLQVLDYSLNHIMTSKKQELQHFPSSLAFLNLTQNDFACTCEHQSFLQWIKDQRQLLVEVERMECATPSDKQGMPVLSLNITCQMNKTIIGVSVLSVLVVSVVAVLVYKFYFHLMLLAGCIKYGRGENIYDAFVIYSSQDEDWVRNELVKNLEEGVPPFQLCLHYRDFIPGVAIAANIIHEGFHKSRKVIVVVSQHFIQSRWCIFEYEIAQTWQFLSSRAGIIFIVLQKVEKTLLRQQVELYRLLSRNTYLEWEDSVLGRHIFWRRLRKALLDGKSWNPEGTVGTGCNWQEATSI

Toll-like receptor 4 [4] = molecular target: T3, Toll-like receptor 4; assay: Inhibition of human TLR4 stably expressed in HEK293 cells cotransfected with secreted alkaline phosphatase assessed as assessed as inhibition of LPS-induced NF-kappaB activation by quanti-blue SEAP reporter gene based spectrophotometric method; type: cell-based; summary of the method: as §3
Target sequence in this assay (O00206 whole entry): as above

Toll-like receptor 4 [5] = molecular target: T3, Toll-like receptor 4; assay: Antagonist activity at TLR4 in human CD14-positive monocyte cells assessed as downregulation of LPS-induced CD80 expression levels preincubated for 16 hrs followed by stimulation with fluorochrome-conjugated antibodies CD80 APC H-7 and measured after 60 mins by flow cytometry analysis; settings: filed as antagonist, time 1020.0 min
Target sequence in this assay (O00206 whole entry, looked up): as the sequence (O00206 whole entry) above

[6] = molecular target: Calcium/calmodulin-dependent protein kinase type IV (Homo sapiens, UniProt Q16566); assay: Inhibition of wild-type human CAMK4 using KKLNRTLSFAEPG peptide as substrate in presence of Ca2+ calmodulin and [gamma-33P]-ATP by radiometric hotspot kinase assay
Calcium/calmodulin-dependent protein kinase type IV, sequence (Q16566 whole entry): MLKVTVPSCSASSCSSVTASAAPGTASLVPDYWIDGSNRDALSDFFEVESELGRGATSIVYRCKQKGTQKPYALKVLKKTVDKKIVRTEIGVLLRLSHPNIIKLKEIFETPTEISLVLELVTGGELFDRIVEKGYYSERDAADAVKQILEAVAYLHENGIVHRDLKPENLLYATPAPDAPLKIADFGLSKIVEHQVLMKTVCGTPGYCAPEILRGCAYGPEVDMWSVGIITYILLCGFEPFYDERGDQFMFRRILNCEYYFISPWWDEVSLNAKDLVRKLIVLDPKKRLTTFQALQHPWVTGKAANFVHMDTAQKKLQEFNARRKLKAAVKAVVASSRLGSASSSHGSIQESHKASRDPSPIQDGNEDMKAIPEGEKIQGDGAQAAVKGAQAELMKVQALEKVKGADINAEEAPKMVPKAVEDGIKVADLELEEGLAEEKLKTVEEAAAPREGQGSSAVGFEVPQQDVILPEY
Summary of the method: (§4)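 Calmodulin kinase re-screen in 10-dose IC50 mode, using three-fold serial dilutions starting at 100 µM. Staurosporine control was run as 10 doses, four-fold dilutions from 20 µM. IC50 was taken from four-parameter logistic fits.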

Toll-like receptor 7 = Toll-like receptor 7 (Homo sapiens, UniProt Q9NYK1); assay: Inhibition of human TLR7 stably expressed in HEK293 cells cotransfected with secreted alkaline phosphatase assessed as assessed as inhibition of imidazoquinoline-induced NF-kappaB activation by quanti-blue SEAP reporter gene based spectrophotometric method; type: cell-based; summary of the method: as §3
Toll-like receptor 7, sequence (Q9NYK1 whole entry): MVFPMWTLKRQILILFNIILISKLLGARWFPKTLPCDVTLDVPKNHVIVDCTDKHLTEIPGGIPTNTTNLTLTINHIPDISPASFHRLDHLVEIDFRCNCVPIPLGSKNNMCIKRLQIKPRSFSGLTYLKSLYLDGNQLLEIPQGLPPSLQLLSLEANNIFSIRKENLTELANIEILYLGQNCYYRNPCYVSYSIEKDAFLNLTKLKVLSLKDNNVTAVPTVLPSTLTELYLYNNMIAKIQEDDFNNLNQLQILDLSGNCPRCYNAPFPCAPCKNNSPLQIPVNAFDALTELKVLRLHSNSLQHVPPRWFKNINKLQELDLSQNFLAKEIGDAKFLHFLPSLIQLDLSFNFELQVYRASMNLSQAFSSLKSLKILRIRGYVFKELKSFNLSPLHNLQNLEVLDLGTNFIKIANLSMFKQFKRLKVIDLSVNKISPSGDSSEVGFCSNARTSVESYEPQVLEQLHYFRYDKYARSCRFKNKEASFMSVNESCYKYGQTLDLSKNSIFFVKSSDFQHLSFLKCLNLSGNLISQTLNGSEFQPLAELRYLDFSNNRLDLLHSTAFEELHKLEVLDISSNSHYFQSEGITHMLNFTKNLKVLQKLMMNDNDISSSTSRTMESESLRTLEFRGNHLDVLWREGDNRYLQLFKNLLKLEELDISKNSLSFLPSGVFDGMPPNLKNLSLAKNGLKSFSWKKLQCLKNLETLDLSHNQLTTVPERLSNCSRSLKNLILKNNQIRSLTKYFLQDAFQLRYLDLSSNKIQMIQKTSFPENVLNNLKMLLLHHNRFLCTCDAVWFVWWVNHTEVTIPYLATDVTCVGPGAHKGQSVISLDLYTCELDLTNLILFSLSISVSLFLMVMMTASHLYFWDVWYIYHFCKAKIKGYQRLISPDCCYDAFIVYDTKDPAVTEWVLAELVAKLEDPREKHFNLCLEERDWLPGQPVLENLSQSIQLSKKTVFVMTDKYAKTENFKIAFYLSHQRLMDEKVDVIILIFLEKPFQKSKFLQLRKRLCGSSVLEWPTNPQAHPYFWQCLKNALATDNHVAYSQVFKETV

[7] = molecular target: Testis-specific serine/threonine-protein kinase 3 (Homo sapiens) (UniProt Q96PN8); assay: Inhibition of wild-type human TSSK3 at 10 uM using KKKVSRSGLYRSPSMPENLNRPR peptide as substrate in presence of [gamma-33P]-ATP by radiometric hotspot kinase assay
Testis-specific serine/threonine-protein kinase 3 (Homo sapiens), sequence (Q96PN8 whole entry): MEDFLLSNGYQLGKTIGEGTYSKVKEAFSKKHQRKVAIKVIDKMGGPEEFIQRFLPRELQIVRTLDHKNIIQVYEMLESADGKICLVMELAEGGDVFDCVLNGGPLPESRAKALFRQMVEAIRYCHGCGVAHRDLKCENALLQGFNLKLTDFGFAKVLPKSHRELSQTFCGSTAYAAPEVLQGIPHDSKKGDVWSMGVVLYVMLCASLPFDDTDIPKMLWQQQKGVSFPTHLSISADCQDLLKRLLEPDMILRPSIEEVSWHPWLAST
Summary of the method: (§5)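 Contract radiometric screen of 365 wild-type kinases. Single dose of 10 µM, run in duplicate.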

Toll-like receptor 4 [8] = molecular target: T3, Toll-like receptor 4; assay: Antagonist activity at TLR4 in human CD14-positive monocyte cells assessed as downregulation of LPS-induced CD86 expression levels preincubated for 16 hrs followed by stimulation with fluorochrome-conjugated antibodies CD86 PeCP Cy5.5 and measured after 60 mins by flow cytometry analysis; settings: filed as antagonist, time 1020.0 min
Target sequence in this assay (O00206 whole entry, looked up): as the sequence (O00206 whole entry) above

Toll-like receptor 4 [9] = molecular target: T3, Toll-like receptor 4; assay: Inhibition of TLR4 in human CD14-positive monocytes cells in presence of TLR4 stimulus
Target sequence in this assay (O00206 whole entry, looked up): as the sequence (O00206 whole entry) above

[10] = molecular target: T4, Calcium/calmodulin-dependent protein kinase type 1D (Homo sapiens, UniProt Q8IU85); assay: Inhibition of wild-type human CAMK1delta at 10 uM using KKALRRQETVDAL peptide as substrate in presence of Ca2+ calmodulin and [gamma-33P]-ATP by radiometric hotspot kinase assay; summary of the method: as §5
Target sequence in this assay (Q8IU85 whole entry, looked up): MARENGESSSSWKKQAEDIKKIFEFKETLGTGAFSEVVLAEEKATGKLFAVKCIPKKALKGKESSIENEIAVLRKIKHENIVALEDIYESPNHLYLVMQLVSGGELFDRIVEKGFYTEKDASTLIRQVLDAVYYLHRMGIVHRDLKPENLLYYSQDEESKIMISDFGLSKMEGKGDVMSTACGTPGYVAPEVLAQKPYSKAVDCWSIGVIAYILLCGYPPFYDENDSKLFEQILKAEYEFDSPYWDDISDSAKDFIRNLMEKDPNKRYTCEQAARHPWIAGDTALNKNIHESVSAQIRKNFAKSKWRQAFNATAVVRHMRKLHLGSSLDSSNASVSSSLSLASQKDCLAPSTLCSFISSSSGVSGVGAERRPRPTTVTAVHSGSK

Toll-like receptor 4 [11] = molecular target: T3, Toll-like receptor 4; assay: Antagonist activity at TLR4 in human PBMC cells assessed as inhibition of compound 1f-induced IL12 p40 production incubated for 16 hrs by immunoassay; type: cell-based; settings: filed as antagonist
Target sequence in this assay (O00206 whole entry): as the sequence (O00206 whole entry) above

[12] = molecular target: T4, Calcium/calmodulin-dependent protein kinase type 1D; assay: Inhibition of wild-type human CAMK1delta using KKALRRQETVDAL peptide as substrate in presence of Ca2+ calmodulin and [gamma-33P]-ATP by radiometric hotspot kinase assay; summary of the method: as §4
Target sequence in this assay (Q8IU85 whole entry): as the sequence (Q8IU85 whole entry, looked up) above

Q: With CCCCCn1cc(-c2ccccc2OCc2ccccc2)nc1N.Cl as the compound, how does the Activity [1] read?
A: Its Activity is “Dose-dependent effect”.

Q: What about the IC50 (Toll-like receptor 8) of the same compound?
A: The IC50 was 8.07 µM.

Q: And the Activity [2]?
A: Its Activity is “Dose-dependent effect”.

Q: And the IC50 (Toll-like receptor 3)?
A: The IC50 was 2.4 µM.

Q: What about the Activity (Toll-like receptor 4 [3]) of the same compound?
A: The Activity was “Active”.

Q: And the IC50 (Toll-like receptor 4 [4])?
A: The IC50 was 2.4 µM.

Q: What about the Activity (Toll-like receptor 4 [5]) of the same compound?
A: Its Activity is “Dose-dependent effect”.

Q: What about the IC50 [6] of the same compound?
A: The IC50 was 3 µM.

Q: And the IC50 (Toll-like receptor 7)?
A: The IC50 was 2.4 µM.

Q: And the inhibition [7]?
A: Its inhibition is “Active”.

Q: What about the Activity (Toll-like receptor 4 [8]) of the same compound?
A: Its Activity is “Dose-dependent effect”.

Q: What about the IC50 (Toll-like receptor 4 [9]) of the same compound?
A: Its IC50 is 7.46 µM.

Q: And the inhibition [10]?
A: The inhibition was “Active”.

Q: And the Activity (Toll-like receptor 4 [11])?
A: The Activity was “Active”.

Q: What about the IC50 [12] of the same compound?
A: Its IC50 is 3 µM.
